Measured values published in ChEMBL document CHEMBL4342509, “New 8-Nitroquinolinone Derivative Displaying Submicromolar in Vitro Activities against Both Trypanosoma brucei and cruzi” (ACS Med Chem Lett, 2020).

Assays:
Leishmania infantum = assay: Antileishmanial activity against Leishmania infantum MHOM/MA/67/ITMAP-263 axenic amastigotes expressing luciferase plasmid assessed as reduction in parasite viability incubated for 48 hrs by Steady Glow reagent based luminescence assay; assay type: functional, organism-based; conditions: MHOM/MA/67/ITMAP-263, 48 h
HepG2 = assay: (§1) Cytotoxicity against human HepG2 cells assessed as reduction in cell viability incubated for 72 hrs by MTT assay; assay type: cell-based; conditions: hepg2, 72 h
[1] = Selectivity index, ratio of CC50 for human HepG2 cells to EC50 for Trypanosoma brucei brucei trypomastigotes AnTat 1.9; assay type: toxicity; conditions: read-out: Ratio CC50/EC50
[2] = test system: Trypanosoma brucei brucei; assay: Antitrypanosomal activity against Trypanosoma brucei brucei AnTat 1.9 trypomastigotes assessed as reduction in parasite viability incubated for 69 hrs by Alamar Blue dye based assay; assay type: functional, organism-based; conditions: AnTat 1.9, 69 h
Outline: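 Bloodstream AnTat 1.9 parasites grown at 37°C, 5% CO₂ in MEM with Earle's salts (Baltz-type) plus 0.5 mM mercaptoethanol, 1.5 mM L-cysteine, 0.05 mM bathocuproine sulfate and 20% heat-inactivated horse serum. EC50 from nonlinear regression, three independent experiments in duplicate.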

[3] = Half life in NMRI mouse at 25 mg/Kg, ig measured up to 24 hrs by LCMS analysis; assay type: ADME; conditions: in vivo, po
Trypanosoma cruzi = assay: Antitrypanosomal activity against Trypanosoma cruzi CL Brener amastigotes infected in African green monkey Vero cells assessed as reduction in parasite growth incubated for 120 hrs at 24 hrs post-infection and measured on day 6 post-infection by hemocytometer based light microscopy; assay type: functional, organism-based
Outline: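 Compounds, 2–4-fold serial dilutions over 0,1–25 µM final, applied for 120 h at 37°C. On day 6, released trypomastigotes pooled, centrifuged and counted by haemocytometer. EC50 by nonlinear regression; two experiments, triplicate wells.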

[4] = Electrochemical behavior of the compound assessed as redox potential corrected toward normal hydrogen electrode by cyclic voltammetry
[5] = test system: Trypanosoma brucei brucei; assay: Antitrypanosomal activity against blood stream form of Trypanosoma brucei brucei S427 trypomastigotes overexpressing NTR assessed as inhibition of parasite growth; assay type: functional, organism-based
[6] = test system: Trypanosoma brucei brucei; assay: Antitrypanosomal activity against bloodstream form of wild type Trypanosoma brucei brucei S427 trypomastigotes assessed as inhibition of parasite growth; assay type: functional, organism-based
[7] = test system: Trypanosoma brucei brucei; assay: Selectivity index, ratio of EC50 for bloodstream form of wild type Trypanosoma brucei brucei S427 trypomastigotes to EC50 for blood stream form of Trypanosoma brucei brucei S427 trypomastigotes overexpressing NTR; assay type: functional
Leishmania donovani [8] = assay: Antileishmanial activity against Leishmania donovani BOB (MHOM/SD/62/1S-CL2D) promastigotes overexpressing NTR1 assessed as inhibition of parasite growth incubated for 72 hrs by resazurin dye based assay; assay type: functional, organism-based
Outline: (§2)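 LdBOB promastigotes grown at 26 °C in modified M199; NTR1- or NTR2-overexpressing lines kept under nourseothricin (100 µg/mL). Triplicate cultures seeded at 5×10^4 parasites/mL with drug for 72 h; 50 µM resazurin added, fluorescence (ex 528/em 590 nm) read after a further 4 h.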

[9] = Permeability of the compound in pH 7.4 Prisma HT buffer at 100 uM incubated for 4 hrs by PAMPA-BBB assay method; assay type: ADME; conditions: read-out: permeability
Leishmania donovani [10] = assay: Antileishmanial activity against wild type Leishmania donovani BOB (MHOM/SD/62/1S-CL2D) promastigotes assessed as inhibition of parasite growth incubated for 72 hrs by resazurin dye based assay; assay type: functional, organism-based; outline: as §2
Leishmania donovani [11] = assay: Antileishmanial activity against Leishmania donovani BOB (MHOM/SD/62/1S-CL2D) promastigotes overexpressing NTR2 assessed as inhibition of parasite growth incubated for 72 hrs by resazurin dye based assay; assay type: functional, organism-based; outline: as §2
[12] = Microsomal stability in CD-1 mouse liver microsomes in presence of NADP measured up to 40 mins by LC-MS analysis; assay type: ADME, Microsome
Outline: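 Compound incubated in duplicate with female CD-1 mouse microsomes at 37°C in 50 mM phosphate pH 7.4. Cofactors: 5 mM MgCl₂, 1 mM NADP, 0.4 U/mL G6PDH and 5 mM glucose-6-phosphate. […] Propranolol reference.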

[13] = as §1; assay type: cell-based; conditions: HepG2 cells

Compound `O=c1[nH]c2c([N+](=O)[O-])cc(C#CCO)cc2cc1Cl` has an EC50 (Leishmania infantum) of 8.9 µM, a CC50 (HepG2) of 30.9 µM and a selectivity ratio [1] of 31. It also gave an EC50 [2] of 1000 nM.

For `O=c1[nH]c2c([N+](=O)[O-])cc(C(F)(F)F)cc2cc1Cl`, the EC50 (Leishmania infantum) was 9.2 µM, the CC50 (HepG2) was 31.4 µM and the selectivity ratio [1] was 55. For the same compound, the EC50 [2] was 570 nM.

Work on `CSc1ccc(OCc2ncc([N+](=O)[O-])n2C)cc1` [FEXINIDAZOLE] yielded an EC50 (Leishmania infantum) of 3.4 µM, a CC50 (HepG2) greater than 200 µM and a half-life [3] of 48 min. For the same compound, the selectivity ratio [1] was greater than 500, the EC50 [2] was 400 nM and the EC50 (Trypanosoma cruzi) was 3000 nM.

In the case of `Cc1ccc(C(=O)Nc2ccc(S(=O)(=O)O)c3cc(S(=O)(=O)O)cc(S(=O)(=O)O)c23)cc1NC(=O)c1cccc(NC(=O)Nc2cccc(C(=O)Nc3cc(C(=O)Nc4ccc(S(=O)(=O)O)c5cc(S(=O)(=O)O)cc(S(=O)(=O)O)c45)ccc3C)c2)c1` [SURAMIN], the CC50 (HepG2) is reported as greater than 100 µM, the selectivity ratio [1] is reported as greater than 3330 and the EC50 [2] is reported as 30 nM.

In the case of `O=c1[nH]c2c([N+](=O)[O-])cc(Cl)cc2cc1Cl`, the EC50 (Leishmania infantum) is reported as 6.2 µM, the CC50 (HepG2) is reported as 24.3 µM and the selectivity ratio [1] is reported as 243. The Activity [4] was -0.37 V and the EC50 [2] was 100 nM.

For `CC1CS(=O)(=O)CCN1/N=C/c1ccc([N+](=O)[O-])o1` (stereo not drawn) [NIFURTIMOX], the EC50 [5] was 600 nM and the EC50 [6] was 1.9 µM.

`NCCCC(N)(C(=O)O)C(F)F` (stereo not drawn) [EFLORNITHINE] showed a CC50 (HepG2) greater than 100 µM and an EC50 [2] of 13300 nM.

In the case of `O=C(Cn1ccnc1[N+](=O)[O-])NCc1ccccc1` [BENZNIDAZOLE], the EC50 (Trypanosoma cruzi) is reported as 500 nM.

`O=c1[nH]c2ccc(C(F)(F)F)cc2cc1Cl` gave an EC50 (Leishmania infantum) greater than 100 µM, a CC50 (HepG2) greater than 100 µM and an EC50 [2] greater than 50000 nM.

In the case of `O=C(O)c1ccc(-c2cc3cc(Br)cc([N+](=O)[O-])c3[nH]c2=O)cc1`, the “Ratio EC50” value [7] is reported as 40, the EC50 (Leishmania infantum) is reported as 8 µM and the CC50 (HepG2) is reported as 60.4 µM. It also gave an EC50 (Leishmania donovani [8]) of 1300 nM, a Papp at 4 h, 100 µM [9] of 1.27 ×10⁻⁶ cm/s and an EC50 (Leishmania donovani [10]) of 2000 nM. The EC50 (Leishmania donovani [11]) was 2100 nM, the EC50 [5] was 100 nM and the selectivity ratio [1] was 302. For the same compound, the EC50 [6] was 4 µM, the Activity [4] was -0.4 V and the EC50 [2] was 200 nM. It also gave a t1/2 [12] greater than 40 min.

For `O=C(O)c1ccc(-c2cc3cccc([N+](=O)[O-])c3[nH]c2=O)cc1`, the EC50 (Leishmania infantum) was greater than 100 µM, the CC50 at 72 h [13] was 120 µM and the EC50 [5] was 4200 nM. The selectivity ratio [1] was 80, the EC50 [6] was 5.4 µM and the Activity [4] was -0.56 V. For the same compound, the EC50 [2] was 1500 nM.

Compound `O=c1[nH]c2ccc(C(F)(F)F)cc2cc1Br` has an EC50 (Leishmania infantum) greater than 100 µM, a CC50 (HepG2) greater than 100 µM and an EC50 [2] greater than 50000 nM.
